Measured values from ChEMBL document CHEMBL3259666, “Discovery of a neuroprotective chemical, (S)-N-(3-(3,6-dibromo-9H-carbazol-9-yl)-2-fluoropropyl)-6-methoxypyridin-2-amine [(-)-P7C3-S243], with improved druglike properties” (J Med Chem, 2014).
Calls of active or inactive are those of the source. No cut-off for these calls is given here.

System: Mus musculus
Assay: Neuroprotective activity in wild type C57BL/J6 mouse assessed as survival of newborn hippocampal neurons at 10 uM, icv administered for 7 days by BrdU staining-based immunohistochemical analysis relative to vehicle-treated control
Assay type: functional, organism-based
Procedure, shortened: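 Adult (12 week old) C57BL/J6 mice, environmentally deprived; compound infused via osmotic minipump into left lateral ventricle at 0.5 μL/h for 7 days. BrdU IP 50 mg kg–1 day–1 for 6 days during infusion; perfusion 24 h after last BrdU. BrdU+ cells in SGZ/dentate gyrus of contralateral hemisphere counted in every fifth 40 μm section, normalized to dentate gyrus volume; mean ± SEM.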

Row | Structure (SMILES) | Activity
1 | NCC(F)Cn1c2ccc(Br)cc2c2cc(Br)ccc21 (configuration not stated) | Active
2 | OC(CNc1ccccc1)Cn1c2ccc(Br)cc2c2cc(Br)ccc21 (configuration not stated) | Active
